The list is not random: actives were taken first. Their share in the collection is about 1.6%.
C8 TRAIL sens – sensitizes caspase-8 expressing cells to TRAIL. NB7+C8 cells + TRAIL, ATPlite viability luminescence. inhibition (viability loss, TRAIL sensitization), % at 10 µM. 1% of 360,000 active. AID 624354;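 active = compounds causing at least 50% loss of cell viability in the single-dose screen, relative to plate controls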
FLuc inh counter – counter-screen for luciferase assay inhibitors: firefly luciferase inhibition; P08659; AID 1006; ATPLite firefly luciferase biochemical luminescence, 10 min; inhibition, % at 10 µM; 1.5% of 200,000 active;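 active = inhibition above about 50% when tested at 10 µM, limit read from the data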
Target sequence (P08659 whole entry, looked up): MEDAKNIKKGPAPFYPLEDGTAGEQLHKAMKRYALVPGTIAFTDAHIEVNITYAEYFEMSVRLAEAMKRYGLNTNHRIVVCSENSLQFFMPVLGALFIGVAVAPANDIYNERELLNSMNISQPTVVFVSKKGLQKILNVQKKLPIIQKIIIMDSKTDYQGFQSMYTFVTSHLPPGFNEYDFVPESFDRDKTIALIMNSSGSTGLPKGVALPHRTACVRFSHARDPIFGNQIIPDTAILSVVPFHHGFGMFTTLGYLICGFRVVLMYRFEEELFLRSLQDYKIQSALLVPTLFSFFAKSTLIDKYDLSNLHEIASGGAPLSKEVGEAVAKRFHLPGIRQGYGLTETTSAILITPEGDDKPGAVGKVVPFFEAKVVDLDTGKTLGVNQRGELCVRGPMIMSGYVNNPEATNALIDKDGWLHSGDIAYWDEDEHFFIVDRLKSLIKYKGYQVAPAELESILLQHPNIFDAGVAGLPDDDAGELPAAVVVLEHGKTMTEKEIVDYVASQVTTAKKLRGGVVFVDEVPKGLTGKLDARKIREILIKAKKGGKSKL
FLuc stim CS – affects firefly luciferase, flagging false hits in luciferase stimulation screens | P08659 | ATPlite luciferase biochemical, luminescence, 10 min; 0 = ATP-free wells, 1 = DMSO control | activation factor at 10 µM | 200,000 tested, under 10 active;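 active = luciferase activation factor, scaled between plate controls, of at least 2 with compound at 10 µM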
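Assay system: Luciferase/luciferin detection reagent, cell-free biochemical luciferase assay / Read-out: luciferase activation / Benchmarks: No-ATP low control, compound-free enzyme-plus-ATP high control / Medium: PBS buffer for ATP / Detection: luminescence measurement of luciferase light output / Schedule: 10 min at ambient temperature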
PPC-1+TRAIL kill – PPC-1 cancer cell killing with TRAIL present; 0.41% of 220,000 active; cell killing (% activity), % at 4 µM or 5 µM; PPC-1 cells + TRAIL, ATPLite viability luminescence;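 active = cell killing above 50% in the first pass at 4 µM, then a duplicate retest at 5 µM averaging 50% or more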
Hits are given with their value; - = inactive; . = not tested or not shown.

SMILES	C8 TRAIL sens	FLuc inh counter	FLuc stim CS	PPC-1+TRAIL kill
Cc1ccc(NC(=O)c2ccccc2F)nc1	-	52.2	-	-
O=C(/C=C/c1ccccc1)Nc1ccc2c(c1)OCCO2	75	94	-	.
N#C/C(=C\c1cc(Cl)cc(Cl)c1O)C(=O)NC1CCCCC1	54.1	-	-	-
COc1cc(/C=C2/CC(C)OC2=O)c([N+](=O)[O-])cc1OC (centres undefined)	-	.	.	.
S=C(Nc1ccc(Cl)cc1)c1nc2ccccc2s1	-	-	-	-
N/C(Cc1ccc(Cl)cc1)=N\OC(=O)c1ccc2ccccc2c1	95	-	-	-
COc1cc(C(=O)O/N=C(\N)c2ccccn2)cc(OC)c1OC	-	.	.	-
COc1cccc(NC(=O)CN(C)C(=O)c2ccc(OCC3CCCO3)cc2)c1 (centres undefined)	-	.	.	.
CCOc1ccc(OCC(=O)N(CCC2=CCCCC2)c2c(N)n(Cc3ccccc3)c(=O)[nH]c2=O)cc1	56	.	.	.
COCCNc1nc(-c2cc3ccccc3o2)cs1	-	62.3	-	-
Cc1sc2ncn(CC(=O)NCc3ccco3)c(=O)c2c1-c1ccccc1	-	-	-	-
CCOC(=O)c1ccc(-c2ccc(C=O)o2)cc1	-	.	.	-
CCCCCCCCN1C(=O)[C@H](CC(=O)N2CCN(C(=O)c3ccco3)CC2)C[C@@]2(C(=O)OC)CC(C)(C)CC=C12	-	.	.	.
O=C(NCCCn1ccnc1)c1ccc(COc2ccccc2)o1	-	.	.	.
Cc1csc(NC(=O)c2ccc(C(=O)Nc3nc(C)cs3)cc2)n1	.	.	.	-
Oc1ccc(/C=N/N2CCN(C3c4ccccc4-c4ccccc43)CC2)cc1O	58	.	.	-
Cc1cc(N2CCOCC2)nc2ccc(NC(=O)CCC(=O)N3CCC(C)CC3)cc12	-	-	-	-
O=C1/C(=N\S(=O)(=O)c2cccs2)C([n+]2cccc(Cc3ccccc3)c2)=C([O-])c2ccccc21	48.0	.	.	-
CCOC(=O)C1(CCOc2ccccc2)CCN(CC(O)CO)CC1 (centres undefined)	-	.	.	.
CCN1CCN(C2=C(NS(=O)(=O)c3ccc(C)cc3)C(=O)c3ccccc3C2=O)CC1	52	.	.	.
COC(=O)c1ccc(NC(=O)c2ccc3c(c2)OCO3)cc1	-	-	-	-
COc1cc2c3nnc(-c4ccc(F)cc4)c-3cn(Cc3ccccc3)c2cc1OC	67	-	-	-
CN1CCN(c2ccc(-c3cccc(NC(=O)COc4ccc(Cl)cc4)c3)nn2)CC1	62	.	.	.
CC(C)C(NS(=O)(=O)c1cccc(C(F)(F)F)c1)C(=O)O (centres undefined)	-	.	.	-
CC(C)(C)NC(=O)CN(Cc1ccc2c(c1)OCO2)C(=O)CNS(=O)(=O)c1ccccc1	-	.	.	.
SMILES	C8 TRAIL sens	FLuc inh counter	FLuc stim CS	PPC-1+TRAIL kill
Cc1cccc(/C(N)=N/OC(=O)c2ccc(Br)o2)c1	-	67	-	-
COc1ccc(NC(=O)C2CC(=O)N(c3ccccc3F)C2)cc1S(=O)(=O)N1CCCCC1 (centres undefined)	-	.	.	.
CCOC(=O)c1sc(=NC(=O)c2cccc(OC)c2)n(C)c1C	-	-	-	-
CCOc1ccc(-c2cccc(NC(=O)COc3ccc(Cl)cc3)c2)nn1	-	.	.	.
COc1ccc(N(C(=O)c2ccco2)C(C(=O)NC2CCCCC2)c2cccs2)cc1OC (centres undefined)	-	-	-	-
Cc1cc2nc(-c3ccc(SCC(=O)NC(C)C)nc3)[nH]c2cc1C	.	51	-	-
CC[C@H](C)[C@@H]1NC(=O)[C@@H](CC(C)C)NC(=O)[C@H](C(C)C)NC(=O)[C@H]2CSSC[C@H](NC1=O)C(=O)N2	94	.	.	.
COc1ccccc1OC(C)C(=O)Nc1nc(-c2ccc(S(=O)(=O)N3CCOCC3)cc2)cs1 (centres undefined)	-	-	-	-
Nc1ccc2oc(-c3ccccc3Cl)nc2c1	-	74.6	-	-
CC(=O)Nc1cccc(NC(=O)Nc2ccc(C(C)=O)cc2)c1	-	-	-	-
Cc1ccc(OCC(=O)NC2=NCCS2)cc1	-	-	-	-
N/C(=N\OC(=O)c1ccc(Cl)cc1Cl)c1cccnc1	61.3	92.8	-	-
O=C(N/N=C/c1ccc(F)cc1)c1cc(-c2ccco2)nc2ccccc12	50	-	-	-
Cc1cc2nc(-c3ccc(SCc4ccc(C(=O)O)cc4)nc3)[nH]c2cc1C	-	-	-	-
Brc1c(-c2ccccc2)nc2n1Cc1ccccc1-2	-	.	.	-
Cn1c(-c2ccc(Br)o2)nc2cc(Br)ccc21	-	64	-	-
COc1ccc(OC)c(N/C(C)=C/C(=O)c2ccccc2)c1	-	76	-	-
CC(C)(C)C(=O)CSc1ccc(S(=O)(=O)N2CCN(Cc3ccccc3)CC2)cn1	-	.	.	.
Clc1ccc(OCCOCCNCc2ccccc2)cc1Cl	-	.	.	.
CCOc1ccc(/C=N/NC(=O)c2cc(-c3ccco3)nc3ccccc23)cc1	-	53	-	-
COc1cccc2c1OCC(C(=O)OCc1cccnc1)=C2	-	-	-	-
Cc1cccc(C(=O)O/N=C(\N)c2ccccn2)c1	87	.	.	.
CCOC(=O)c1sc(=NC(=O)c2ccccc2)n(C)c1C	-	68	-	-
Cc1cccc(N=C/C(C(=O)C(F)(F)F)=C(\O)c2ccco2)c1	-	-	-	-
Cc1cc(C)n(-c2nc(Nc3ccccc3)nc(-n3nc(C)cc3C)n2)n1	-	-	-	-
SMILES	C8 TRAIL sens	FLuc inh counter	FLuc stim CS	PPC-1+TRAIL kill
CC(C)Nc1ncnc2c1cnn2-c1ccc(Cl)cc1	56.9	63.9	-	-
O=C(O)COn1c(-c2ccccc2)nc2ccc(Cl)cc21	-	68	-	-
Nc1ncnc2c(C3OC(CO)C(O)C3O)c[nH]c12 (centres undefined)	87.7	.	.	.
COc1ccc2c(C)c(Cl)c(=O)oc2c1	-	-	-	-
Oc1ccc(/C=N/N2CCN(C3c4ccccc4-c4ccccc43)CC2)cc1	-	.	.	-
CC(=O)c1ccccc1OCC(O)CN1CCN(CCN2C(=O)c3cccc4cccc(c34)C2=O)CC1 (centres undefined)	60.1	-	-	-
COc1ccc(N(CC(=O)N/N=C/c2ccccc2OC)S(=O)(=O)c2ccccc2)cc1	-	.	.	.
Cc1cccc(NC(=O)c2cc3ccccc3o2)c1	-	66.1	-	-
CCCc1ccc(-c2cc(NC(=O)CSc3nnc(N)s3)n(-c3ccccc3)n2)cc1	63.1	65.3	-	-
COC(=O)c1ccc(N/C=C\C(=O)c2ccc3c(c2)OCO3)cc1	-	-	-	-
COC(=O)CSc1ccc(-c2nc3ccc(C)cc3[nH]2)cn1	-	61	-	-
C(=N\NC1=Nc2cccc3cccc1c23)/c1ccccn1	71	66	-	-
c1ccc2oc(-c3ccn[nH]3)cc2c1	-	.	.	-
C/C(=N\OC(=O)c1ccc(Br)cc1)c1ccccn1	-	80	-	-
CCN(CC(=O)Nc1c(F)cccc1F)C(=O)c1ccc(N2C(=O)c3ccccc3C2=O)cc1	-	.	.	.
Cc1nc(SCC(=O)Nc2nccs2)c(C#N)c(C)c1C	80	.	.	.
O=C(CSc1ccccn1)Nc1nonc1[N+](=O)[O-]	54	.	.	.
Cc1occc1C(=O)N=Nc1c(O)n(C)c2ccccc12	-	59.6	-	-
COc1cccc(OCC(=O)O/N=C(\N)c2ccncc2)c1	-	.	.	.
CCc1nc2ccc(C(=O)N(CC)CCN(C)C)cn2c1N(C)C(=O)c1cccc(OC)c1	-	.	.	.
COc1ccc(N2Cc3ccc(OC)c(OC)c3C2=O)cc1	50.9	.	.	.
O=C(ONC(=O)C1CCCCC1C(=O)NOC(=O)c1ccccc1)c1ccccc1 (centres undefined)	-	.	.	.

Source: PubChem BioAssay (Sanford-Burnham Center for Chemical Genomics)
